{"source": "ChEMBL document CHEMBL1156191", "about": "“Characterization of the pharmacophore properties of novel selective estrogen receptor downregulators (SERDs)” (J Med Chem, 2010)", "key": {"[1]": {"target": "Estrogen receptor beta (Homo sapiens) (UniProt Q92731)", "sequence (Q92731 whole entry)": "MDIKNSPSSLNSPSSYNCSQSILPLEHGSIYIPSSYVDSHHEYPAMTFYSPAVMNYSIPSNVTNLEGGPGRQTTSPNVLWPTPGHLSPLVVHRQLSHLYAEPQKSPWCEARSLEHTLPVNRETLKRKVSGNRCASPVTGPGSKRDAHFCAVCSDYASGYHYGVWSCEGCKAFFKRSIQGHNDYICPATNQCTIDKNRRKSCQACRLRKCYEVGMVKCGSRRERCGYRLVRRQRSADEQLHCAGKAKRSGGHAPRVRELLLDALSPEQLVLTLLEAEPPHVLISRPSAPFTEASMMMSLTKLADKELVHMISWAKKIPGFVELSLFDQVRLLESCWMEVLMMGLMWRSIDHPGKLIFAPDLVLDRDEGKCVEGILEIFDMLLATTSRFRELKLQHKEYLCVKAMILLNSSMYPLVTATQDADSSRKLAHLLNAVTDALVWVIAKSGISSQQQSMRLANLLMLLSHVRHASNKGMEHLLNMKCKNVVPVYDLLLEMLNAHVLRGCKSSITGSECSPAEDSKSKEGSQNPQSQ", "experiment": "Displacement of [3H]estradiol from full-length human estrogen receptor beta assessed as relative binding affinity by radiometric assay relative to estradiol"}, "[2]": {"target": "T1, Estrogen receptor (Homo sapiens) (UniProt P03372)", "T1 sequence (whole entry)": "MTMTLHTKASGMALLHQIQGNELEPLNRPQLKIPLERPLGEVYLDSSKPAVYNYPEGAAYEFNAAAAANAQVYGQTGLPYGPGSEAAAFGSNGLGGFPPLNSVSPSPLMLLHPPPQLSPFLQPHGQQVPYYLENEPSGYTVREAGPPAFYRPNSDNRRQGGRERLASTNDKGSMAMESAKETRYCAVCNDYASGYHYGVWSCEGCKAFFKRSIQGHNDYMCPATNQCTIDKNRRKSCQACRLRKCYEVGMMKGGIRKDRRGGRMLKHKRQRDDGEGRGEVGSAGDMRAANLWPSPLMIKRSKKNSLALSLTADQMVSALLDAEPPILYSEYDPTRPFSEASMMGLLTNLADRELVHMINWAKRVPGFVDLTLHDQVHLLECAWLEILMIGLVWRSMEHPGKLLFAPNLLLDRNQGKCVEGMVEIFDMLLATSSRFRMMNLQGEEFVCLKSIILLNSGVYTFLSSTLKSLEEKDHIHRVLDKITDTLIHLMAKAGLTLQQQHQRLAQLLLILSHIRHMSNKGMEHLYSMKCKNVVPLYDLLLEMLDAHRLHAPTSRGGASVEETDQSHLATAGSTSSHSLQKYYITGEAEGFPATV", "experiment": "Displacement of [3H]estradiol from full-length human estrogen receptor alpha assessed as relative binding affinity by radiometric assay relative to estradiol"}, "Homo sapiens": {"species": "Homo sapiens", "experiment": "Ratio of relative binding affinity for human ERbeta to relative binding affinity for human ERalpha"}, "MCF7 [3]": {"test_system": "MCF7", "experiment": "Down regulation of ERalpha expression in human MCF7 cell whole cell extract at 1 uM after 16 hrs by Western blotting", "type": "functional, cell-based", "procedure,_shortened": "(§1)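 MCF-7 cells steroid-depleted five days in phenol red-free medium with 5% charcoal-dextran-treated calf serum, grown to ~80% confluency, then given 1 μM compound or 0.1% EtOH vehicle for 16 h. Cytoplasmic, nuclear, matrix and insoluble fractions or whole-cell lysate prepared. Western blot with anti-ERα (F10) and infrared detection; Sp1 serves as loading reference.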"}, "MCF7 [4]": {"test_system": "MCF7", "experiment": "Down regulation of ERalpha expression in human MCF7 cell nuclear fraction at 1 uM after 16 hrs by Western blotting", "type": "functional, cell-based", "procedure,_shortened": "as §1"}, "MCF7 [5]": {"test_system": "MCF7", "experiment": "Down regulation of ERalpha expression in human MCF7 cell cytoplasmic fraction at 1 uM after 16 hrs by Western blotting", "type": "functional, cell-based", "procedure,_shortened": "as §1"}, "MCF7 [6]": {"test_system": "MCF7", "experiment": "Down regulation of ERalpha expression in human MCF7 cell insoluble fraction at 1 uM after 16 hrs by Western blotting", "type": "functional, cell-based", "procedure,_shortened": "as §1"}, "MCF7 [7]": {"test_system": "MCF7", "experiment": "Down regulation of ERalpha expression in human MCF7 cell matrix fraction at 1 uM after 16 hrs by Western blotting", "type": "functional, cell-based", "procedure,_shortened": "as §1"}, "MCF7 [8]": {"test_system": "MCF7", "experiment": "Down regulation of ERalpha expression in human MCF7 cell whole cell extract at 1 uM treated 16 hrs before estradiol challenge measured after 4 hrs by Western blotting in presence of 1 nM estradiol", "type": "functional, cell-based", "procedure,_shortened": "(§2)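 Steroid-depleted MCF-7 cells (5 d, 5% charcoal-dextran calf serum, phenol red-free medium) exposed 16 h to 1 μM compound, then 1 nM estradiol added for 4 h before fractionation into cytoplasmic, nuclear, matrix, insoluble or whole-cell extracts. ERα detected by Western blot with F10 antibody; Sp1 used as loading reference.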"}, "MCF7 [9]": {"test_system": "MCF7", "experiment": "Down regulation of ERalpha expression in human MCF7 cell matrix fraction at 1 uM treated 16 hrs before estradiol challenge measured after 4 hrs by Western blotting in presence of 1 nM estradiol", "type": "functional, cell-based", "procedure,_shortened": "as §2"}, "MCF7 [10]": {"test_system": "MCF7", "experiment": "Down regulation of ERalpha expression in human MCF7 cell nuclear fraction at 1 uM treated 16 hrs before estradiol challenge measured after 4 hrs by Western blotting in presence of 1 nM estradiol", "type": "functional, cell-based", "procedure,_shortened": "as §2"}, "MCF7 [11]": {"test_system": "MCF7", "experiment": "Down regulation of ERalpha expression in human MCF7 cell cytoplasmic fraction at 1 uM treated 16 hrs before estradiol challenge measured after 4 hrs by Western blotting in presence of 1 nM estradiol", "type": "functional, cell-based", "procedure,_shortened": "as §2"}, "MCF7 [12]": {"test_system": "MCF7", "experiment": "Down regulation of ERalpha expression in human MCF7 cell insoluble fraction at 1 uM treated 16 hrs before estradiol challenge measured after 4 hrs by Western blotting in presence of 1 nM estradiol", "type": "functional, cell-based", "procedure,_shortened": "as §2"}, "[13]": {"target": "T1, Estrogen receptor (Homo sapiens)", "experiment": "Effect on ERalpha-mediated transcriptional activity in human MCF7 cells assessed as reduction of estradiol-induced activation of pS2 mRNA expression at 1 uM treated 16 hrs before estradiol challenge measured after 4 hrs by RT-PCR analysis", "type": "cell-based", "procedure,_shortened": "(§3)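 MCF-7 cells steroid-depleted seven days in phenol red-free medium with 5% charcoal-dextran calf serum, grown to ~80% confluency, then given 1 μM compound 16 h followed by 0.1% ethanol vehicle or 1 nM estradiol for 4 h. Total RNA reverse transcribed and target mRNA quantified by real-time PCR. Repeated-measures one-way ANOVA with Tukey test.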"}, "[14]": {"target": "T1, Estrogen receptor (Homo sapiens)", "experiment": "Effect on ERalpha-mediated transcriptional activity in human MCF7 cells assessed as reduction of estradiol-induced activation of carbonic anhydrase 12 mRNA expression at 1 uM treated 16 hrs before estradiol challenge measured after 4 hrs by RT-PCR analysis", "type": "cell-based", "procedure,_shortened": "as §3"}, "[15]": {"target": "T1, Estrogen receptor (Homo sapiens)", "experiment": "Effect on ERalpha-mediated transcriptional activity in human MCF7 cells assessed as reduction of estradiol-induced activation of progesterone receptor mRNA expression at 1 uM treated 16 hrs before estradiol challenge measured after 4 hrs by RT-PCR analysis", "type": "cell-based", "procedure,_shortened": "as §3"}}, "note": "The source made the active and inactive calls. No cut-off for these calls is given here."}
{"smiles": "O=C(O)C/C=C/c1ccc(C(=C2C3CCCC2CCC3)c2ccc(O)cc2)cc1", "values": [{"measurement": "relative binding affinity (RBA)", "setting": "[1]", "result": 23.1}, {"measurement": "relative binding affinity (RBA)", "setting": "[2]", "result": 9}, {"measurement": "Ratio", "setting": "Homo sapiens", "result": 2.6}]}
{"smiles": "C[C@]12CC[C@@H]3c4ccc(O)cc4C[C@@H](CCCCCCCCC[S+]([O-])CCCC(F)(F)C(F)(F)F)[C@H]3[C@@H]1CC[C@@H]2O", "note": "(stereo partly drawn)", "values": [{"measurement": "Activity", "setting": "MCF7 [3]", "result": "Active"}, {"measurement": "Activity", "setting": "MCF7 [4]", "result": "Active"}, {"measurement": "Activity", "setting": "MCF7 [5]", "result": "Active"}, {"measurement": "Activity", "setting": "MCF7 [6]", "result": "Active"}, {"measurement": "Activity", "setting": "MCF7 [7]", "result": "Active"}]}
{"smiles": "O=C(O)CC/C=C/c1ccc(C(=C2C3CCCC2CCC3)c2ccc(O)cc2)cc1", "values": [{"measurement": "relative binding affinity (RBA)", "setting": "[1]", "result": 24.6}, {"measurement": "relative binding affinity (RBA)", "setting": "[2]", "result": 13.1}, {"measurement": "Ratio", "setting": "Homo sapiens", "result": 1.9}]}
{"smiles": "O=C(O)CCCCCCCCCCOc1ccc(C(=C2C3CCCC2CCC3)c2ccc(O)cc2)cc1", "values": [{"measurement": "Activity", "setting": "MCF7 [3]", "result": "inactive"}, {"measurement": "Activity", "setting": "MCF7 [4]", "result": "inactive"}, {"measurement": "Activity", "setting": "MCF7 [5]", "result": "inactive"}, {"measurement": "Activity", "setting": "MCF7 [6]", "result": "inactive"}, {"measurement": "Activity", "setting": "MCF7 [7]", "result": "inactive"}]}
{"smiles": "O=C(O)CCC/C=C/c1ccc(C(=C2C3CCCC2CCC3)c2ccc(O)cc2)cc1", "values": [{"measurement": "relative binding affinity (RBA)", "setting": "[1]", "result": 62.8}, {"measurement": "relative binding affinity (RBA)", "setting": "[2]", "result": 38.5}, {"measurement": "Ratio", "setting": "Homo sapiens", "result": 1.6}]}
{"smiles": "COP(=O)(O)/C=C/c1ccc(C(=C2C3CCCC2CCC3)c2ccc(O)cc2)cc1", "values": [{"measurement": "relative binding affinity (RBA)", "setting": "[1]", "result": 7.7}, {"measurement": "relative binding affinity (RBA)", "setting": "[2]", "result": 7.5}, {"measurement": "Ratio", "setting": "Homo sapiens", "result": 1}]}
{"smiles": "O=C(O)CCCC/C=C/c1ccc(C(=C2C3CCCC2CCC3)c2ccc(O)cc2)cc1", "values": [{"measurement": "Activity", "setting": "MCF7 [3]", "result": "inactive"}, {"measurement": "Activity", "setting": "MCF7 [4]", "result": "inactive"}, {"measurement": "relative binding affinity (RBA)", "setting": "[1]", "result": 81.1}, {"measurement": "relative binding affinity (RBA)", "setting": "[2]", "result": 87.4}, {"measurement": "Activity", "setting": "MCF7 [5]", "result": "inactive"}, {"measurement": "Ratio", "setting": "Homo sapiens", "result": 0.93}, {"measurement": "Activity", "setting": "MCF7 [6]", "result": "inactive"}, {"measurement": "Activity", "setting": "MCF7 [7]", "result": "inactive"}]}
{"smiles": "Oc1ccc(C(=C2CCCCC2)c2ccc(O)cc2)cc1", "values": [{"measurement": "relative binding affinity (RBA)", "setting": "[1]", "result": 334}, {"measurement": "relative binding affinity (RBA)", "setting": "[2]", "result": 68}]}
{"smiles": "O=C(O)/C=C/c1ccc(C(=C2CCCCC2)c2ccc(O)cc2)cc1", "values": [{"measurement": "Activity", "setting": "MCF7 [3]", "result": "inactive"}, {"measurement": "Activity", "setting": "MCF7 [4]", "result": "inactive"}, {"measurement": "Activity", "setting": "MCF7 [8]", "result": "Active"}, {"measurement": "Activity", "setting": "MCF7 [9]", "result": "Active"}, {"measurement": "Activity", "setting": "MCF7 [5]", "result": "inactive"}, {"measurement": "Activity", "setting": "MCF7 [10]", "result": "Active"}, {"measurement": "Activity", "setting": "MCF7 [6]", "result": "inactive"}, {"measurement": "Activity", "setting": "MCF7 [7]", "result": "inactive"}, {"measurement": "Activity", "setting": "MCF7 [11]", "result": "Active"}, {"measurement": "Activity", "setting": "MCF7 [12]", "result": "Active"}]}
{"smiles": "CCC(=C(c1ccc(O)cc1)c1ccc(/C=C/C(=O)O)cc1)c1ccccc1", "values": [{"measurement": "Activity", "setting": "MCF7 [3]", "result": "inactive"}, {"measurement": "Activity", "setting": "[13]", "result": "Active"}, {"measurement": "Activity", "setting": "MCF7 [4]", "result": "inactive"}, {"measurement": "Activity", "setting": "[14]", "result": "Active"}, {"measurement": "Activity", "setting": "MCF7 [8]", "result": "Active"}, {"measurement": "Activity", "setting": "MCF7 [9]", "result": "Active"}, {"measurement": "Activity", "setting": "MCF7 [5]", "result": "Active"}, {"measurement": "Activity", "setting": "MCF7 [10]", "result": "Active"}, {"measurement": "Activity", "setting": "[15]", "result": "Active"}, {"measurement": "Activity", "setting": "MCF7 [6]", "result": "inactive"}, {"measurement": "Activity", "setting": "MCF7 [7]", "result": "inactive"}, {"measurement": "Activity", "setting": "MCF7 [11]", "result": "Active"}, {"measurement": "Activity", "setting": "MCF7 [12]", "result": "Active"}]}
{"smiles": "O=C(O)/C=C/c1ccc(C(=C2C3CCCC2CCC3)c2ccc(O)cc2)cc1", "values": [{"measurement": "Activity", "setting": "MCF7 [3]", "result": "inactive"}, {"measurement": "Activity", "setting": "[13]", "result": "Active"}, {"measurement": "Activity", "setting": "MCF7 [4]", "result": "inactive"}, {"measurement": "Activity", "setting": "[14]", "result": "Active"}, {"measurement": "Activity", "setting": "MCF7 [8]", "result": "Active"}, {"measurement": "Activity", "setting": "MCF7 [9]", "result": "Active"}, {"measurement": "Activity", "setting": "MCF7 [5]", "result": "Active"}, {"measurement": "Activity", "setting": "MCF7 [10]", "result": "Active"}, {"measurement": "Activity", "setting": "[15]", "result": "Active"}, {"measurement": "Activity", "setting": "MCF7 [6]", "result": "inactive"}, {"measurement": "Activity", "setting": "MCF7 [7]", "result": "inactive"}, {"measurement": "Activity", "setting": "MCF7 [11]", "result": "Active"}, {"measurement": "Activity", "setting": "MCF7 [12]", "result": "Active"}]}
